ABCG2 block: ABCG2 efflux pump inhibitors, primary screen, multiplex with ABCB1, IgMXP3 cells, flow cytometry; Broad substrate specificity ATP-binding cassette transporter ABCG2 (Homo sapiens), Q9UNQ0; JC-1 efflux; inhibition, % at 6.6 µM; 0.1% of 190,000 active;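 active = inhibition above 80%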
Target sequence (Q9UNQ0 whole entry, looked up): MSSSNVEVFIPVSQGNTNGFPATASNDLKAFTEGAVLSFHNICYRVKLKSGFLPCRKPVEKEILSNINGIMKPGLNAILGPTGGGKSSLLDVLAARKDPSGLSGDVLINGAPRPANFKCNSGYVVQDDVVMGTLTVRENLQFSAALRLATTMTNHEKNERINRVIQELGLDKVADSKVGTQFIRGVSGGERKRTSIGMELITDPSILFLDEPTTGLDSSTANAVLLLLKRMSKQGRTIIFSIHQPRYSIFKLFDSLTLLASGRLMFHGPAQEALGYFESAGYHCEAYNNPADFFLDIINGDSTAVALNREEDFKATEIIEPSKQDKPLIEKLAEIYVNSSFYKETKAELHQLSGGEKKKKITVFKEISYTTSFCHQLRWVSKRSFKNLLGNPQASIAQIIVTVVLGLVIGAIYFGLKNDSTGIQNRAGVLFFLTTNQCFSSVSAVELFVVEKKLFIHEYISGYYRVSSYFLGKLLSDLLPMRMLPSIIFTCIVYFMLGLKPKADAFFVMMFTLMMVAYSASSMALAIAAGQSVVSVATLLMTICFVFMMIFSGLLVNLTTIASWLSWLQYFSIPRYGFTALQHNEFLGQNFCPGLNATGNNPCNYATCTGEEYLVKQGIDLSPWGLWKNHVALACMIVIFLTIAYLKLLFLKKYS
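Measure – % inhibition of efflux relative to nicardipine and DMSO · Test system – ABCG2 IgMXP3 and barcoded ABCB1 CCRF-Adr cell mix · Control set – nicardipine as high control, DMSO as low control · Compound – one concentration, 6.6 µM final · Signal – flow cytometry of retained JC-1 fluorescence · Timing – 10 min exposure at 25 °C with rotation, no wash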
MEKK2wt PB1 HTS: modulators of MEK5 binding to wildtype MEKK2, primary screen, biochemical, multiplex bead flow cytometry, Alexa488-MEK5; Mitogen-activated protein kinase kinase kinase 2 (Homo sapiens), Q9Y2U5; Alexa488-MEK5 binding to MEKK2 WT; actives lie on both sides; binding response (% of control), % at 10 µM; 1.1% of 290,000 active; in the data active = binding response below about 67% or above about 130%; inconclusive = no clear call, values can overlap the other calls; inactive = in between
MEKK2 mut-MEK5: MEK5 binding signal on mutant MEKK2 PB1, primary screen, biochemical, multiplex bead flow cytometry, Alexa488-MEK5. percent response, % at 10 µM. AID 1530, 2009. Alexa488-MEK5 binding to MEKK2 mutant. 0.35% of 290,000 active; in the data active = percent response above about 24%, passing the limit was not always enough
MEKK3 PB1 HTS: modulators of MEKK3-MEK5 PB1 binding, primary screen, biochemical, wildtype MEKK3, multiplex bead flow cytometry, Alexa488-MEK5; Mitogen-activated protein kinase kinase kinase 3 (Homo sapiens), Q99759; bead-based flow cytometry, Alexa488-MEK5 binding to MEKK3; actives lie on both sides; 0 = blocked by unlabeled MEK5, 100 = vehicle; binding response (% of control), % at 10 µM; 1.4% of 290,000 active;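 active = binding response more than 3 SD above or below the average of its plate-row segment, actives on both sides; inconclusive = wells at one plate position flagged as instrument error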;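 also: Alexa488 bead fluorescence after subtracting the streptavidin-only scavenger bead signal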
ABCB1 block: ABCB1 efflux pump inhibitors, primary screen, cell-based, multiplex, flow cytometry, ABCG2 counter-screen; ATP-dependent translocase ABCB1 (Homo sapiens), P08183; CCRF-Adr cells, JC-1 efflux; inhibition, % at 6.6 µM; 0.067% of 190,000 active; AID 1326, 2008; in the data active = inhibition above about 40%;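 also: higher value means more JC-1 retained so stronger ABCB1 efflux block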
Efflux pump inh: inhibitors of Candida efflux pumps in yeast, primary screen, S. cerevisiae, Nile Red, multiplex. S. cerevisiae Candida pump triplex. inhibition, % at 10 µM. AID 485275, 2010. 0.44% of 330,000 active;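 active = plate passing quality check with inhibition over a set limit, or well fluorescence over plate mean plus 4 SD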;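 also: Nile Red retained in pooled yeast measured as flow cytometry median fluorescence; higher means more Nile Red kept so more efflux inhibition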
MEKK2wt confirm: modulators of MEK5 binding to wildtype MEKK2, confirmation, biochemical, single concentration, multiplex bead flow cytometry; shares compounds with MEKK3 PB1 HTS; Alexa488-MEK5 binding to MEKK2 WT; actives lie on both sides; binding response (% of control), % at 10 µM; 2.4% of 5,900 active; AID 1892, 2009; in the data active = binding response below about 16% or above about 210%; inactive = in between
MEKK2mut-MEK5: mutant MEKK2 PB1-MEK5 binding signal retest – biochemical, single concentration, multiplex bead flow cytometry, confirmation | shares compounds with MEKK3 PB1 HTS | Alexa488-MEK5 binding to MEKK2 mutant | percent response, % at 10 µM | 2% of 5,900 active | AID 1893, 2009; in the data active = percent response mostly above about 71%, no sharp cut-off; inactive = mostly below about 38%;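 also: higher means compound restores mutant binding toward wildtype level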
MEKK3 confirm: MEKK3 wild-type PB1 binding to MEK5, inhibitors, confirmation, biochemical, bead multiplex flow cytometry, single concentration, wildtype | 1.8% of 5,900 active | binding response (% of control), % at 10 µM | Alexa488-MEK5 binding to MEKK3; stronger effect = lower value | AID 1894, 2009 | shares compounds with MEKK3 PB1 HTS;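 active = binding response below 72% of control, or above a set upper limit, though filed actives all read lower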
Of the large screens only hits and unclear results are named; the others gave an inactive call (follow-up assays come after a bar, where shown); [ ] = remark or other dose. The list is not random: actives were taken first. Their share in the collection is about 2.5%.

O=c1[nH][nH]c(=S)n1-c1ccccc1C(F)(F)F	none (no result: ABCG2 block, ABCB1 block, Efflux pump inh)
Cc1cc(OC(=O)c2c(F)cc(F)cc2F)nc(C)n1	MEKK3 PB1 HTS 149.0 | MEKK2wt confirm inactive | MEKK2mut-MEK5 inactive | MEKK3 confirm inactive
CCOC(=O)C1=C(COC(=O)C2CC(=O)N(c3ccccc3F)C2)NC(=O)NC1C (centres undefined)	none (no result: ABCG2 block, MEKK2wt PB1 HTS, MEKK2 mut-MEK5, MEKK3 PB1 HTS, ABCB1 block)
CN(C)CCCN(C(=O)c1ccc2c(c1)CCCC2)c1nc2cc3c(cc2s1)OCO3	MEKK2wt PB1 HTS 154 (no result: ABCG2 block, ABCB1 block) | MEKK2wt confirm inactive | MEKK2mut-MEK5 inactive | MEKK3 confirm inactive
CC(O)CSc1nc2c(c(=O)[nH]c(=O)n2C)n1Cc1ccccc1Cl (centres undefined)	none (no result: ABCG2 block, ABCB1 block)
CCN1CCN(S(=O)(=O)c2ccc3ccccc3c2)CC1	MEKK3 PB1 HTS 50.0[inhibitor] | MEKK2wt confirm inactive | MEKK2mut-MEK5 inactive | MEKK3 confirm inactive
CCNC(=O)CSc1nnc(-c2ccccc2Br)n1-c1cccc(C(F)(F)F)c1	MEKK3 PB1 HTS 128 | MEKK2wt confirm inactive | MEKK2mut-MEK5 inactive | MEKK3 confirm inactive
O=C(Cc1ccc2cccnc2c1)c1ccc(O)cc1O	MEKK2wt PB1 HTS -1.0[inhibitor], MEKK3 PB1 HTS 2.0[inhibitor] | MEKK2wt confirm inactive | MEKK2mut-MEK5 inactive | MEKK3 confirm inactive
O=S(=O)(NC1CCCCC1Nc1ccccc1)c1ccccc1 (centres undefined)	MEKK3 PB1 HTS 128 | MEKK2wt confirm inactive | MEKK2mut-MEK5 inactive | MEKK3 confirm 71
CC1=C(C(=O)Nc2ccccc2)C(c2ccc(Cl)cc2)n2c(s/c(=C/c3cccc(OCC(=O)O)c3)c2=O)=N1 (centres undefined)	MEKK2wt PB1 HTS 40.0[inhibitor] | MEKK2wt confirm inactive | MEKK2mut-MEK5 inactive | MEKK3 confirm inactive
O=C1S/C(=C\c2ccc(O)c([N+](=O)[O-])c2)C(=O)N1c1ccccc1Cl	MEKK3 PB1 HTS 74.0[inhibitor] | MEKK2wt confirm inactive | MEKK2mut-MEK5 inactive | MEKK3 confirm inactive
CCOC(=O)C1CSC(CC(=O)Nc2ccc(OC(F)(F)F)cc2)C(=O)N1 (centres undefined)	none (no result: ABCG2 block, ABCB1 block)
CCc1ccc(Nc2nc3ccccc3c(=O)s2)cc1	none
CCN(CC)CCN(C(=O)c1ccc2c(c1)CCCC2)c1nc2ccc(F)cc2s1	MEKK2wt PB1 HTS 154 | MEKK2wt confirm inactive | MEKK2mut-MEK5 inactive | MEKK3 confirm inactive
COc1ccc(Sc2cc(C(F)(F)F)nc(-c3ccccn3)n2)cc1	none
Cc1noc(NC(=O)c2cccc(Cl)c2Cl)c1C#N	MEKK3 PB1 HTS 73.0[inhibitor] | MEKK2wt confirm inactive | MEKK2mut-MEK5 inactive | MEKK3 confirm inactive
CN(C)CCSc1nc(-c2ccccc2)nc2c1CCC2	MEKK3 PB1 HTS 138.0 | MEKK2wt confirm inactive | MEKK2mut-MEK5 inactive | MEKK3 confirm inactive
CNC(=S)N/N=C/c1ccco1	none (no result: ABCG2 block, ABCB1 block)

Screening results deposited in PubChem BioAssay by NMMLSC.
